Usually IC50 stands for the midpoint of a concentration-inhibition curve. A low value points to inhibition by little substance.

Structures are written as SMILES.

The text below walks through data of ChEMBL document CHEMBL1155133, “Synthesis, cytotoxicity, and antioxidative activity of minor prenylated chalcones from Humulus lupulus” (J Nat Prod, 2008).

Experiment [1] in a line: Antioxidant activity assessed as trolox equivalents at 0.2 to 0.6 uM by ORAC-fluorescein assay. It counts as functional.
A short description of experiment [2]: Antioxidant activity assessed as trolox equivalents at 0.1 to 1 uM by ORAC-fluorescein assay. It counts as functional. The method in brief: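 Fluorescein probe at 300 nM final in 75 mM phosphate buffer, pH 7.4. Samples at five concentrations (0.1-1.0 µM) preincubated with probe at 37 °C for 15 min. AAPH (12 mM final) then added. Fluorescence (ex 485/em 536 nm) read every minute for 80 min at 37 °C. Quadruplicates, ≥4 independent assays. AUC converted to Trolox equivalents (mean ± SD) using a 1-8 µM Trolox curve run in each assay.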

Another experiment has as its system HeLa. Kind of experiment: Cytotoxicity against human HeLa cells by MTT assay after 72 hrs. It counts as functional, cell-based. The method in brief:
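HeLa (ATCC […]) cells grown in MEM with 10% FCS and 2 mM L-glutamine at 37 °C, 5% CO2. MTT colorimetric read-out at 560 nm. Eight concentrations tested in duplicate, with experiments repeated three times. IC50 reported as mean ± SD.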
(Formazan colour is commonly taken as a measure of viable cells.)

Experiment [3] can be described thus: Antioxidant activity assessed as trolox equivalents at 0.2 to 1 uM by ORAC-fluorescein assay. It counts as functional.
The nature of experiment [4]: Antioxidant activity assessed as trolox equivalents at 0.4 to 1.3 uM by ORAC-fluorescein assay. It counts as functional.

With `O=c1c(O)c(-c2ccc(O)c(O)c2)oc2cc(O)cc(O)c12`, the Activity in experiment [1] was 10.5.

Consider `COc1cc(O)c(C(=O)/C=C/c2ccc(O)cc2)c(OC)c1` [FLAVOKAWAIN C], for which the Activity in experiment [2] is 4. Moreover, in the experiment on HeLa, the IC50 is 19.2 µM.

For the molecule `COc1cc(O)c(CC=C(C)C)c(O)c1C(=O)/C=C/c1ccc(O)cc1`, the Activity in experiment [2] amounted to 2.3.

In the case of `CC(C)=CCC/C(C)=C/Cc1c(O)cc(O)c(C(=O)/C=C/c2ccc(O)cc2)c1O`, the Activity in experiment [2] was determined as 2.3. The 50% inhibitory concentration (IC50) in the experiment on HeLa is 18.2 µM.

With `COc1cc2c(c(O)c1C(=O)/C=C/c1ccc(O)cc1)CCC(C)(C)O2`, in experiment [2], the Activity was determined as 1.7. The molecule further returned an IC50 with HeLa of 15.4 µM.

For the molecule `COc1c(CC=C(C)C)c(O)cc(O)c1C(=O)/C=C/c1ccc(O)cc1`, the Activity in experiment [2] was found to be 5.2. This molecule gave an IC50 in the experiment on HeLa of 10.4 µM.

As to `COc1cc2c(c(O)c1C(=O)/C=C/c1ccc(O)cc1)C=CC(C)(C)O2` [XANTHOHUMOL C], in experiment [2], the Activity is 1.8. Also, the IC50 in the experiment with HeLa is 12.5 µM.

Take `COc1c(CC=C(C)C)c(O)c(CC=C(C)C)c(O)c1C(=O)/C=C/c1ccc(O)cc1`: in experiment [2], the Activity came out at 1.9. In the experiment with HeLa, this molecule yielded an IC50 of 9.7 µM.

`COc1cc(O)c(C/C=C(\C)CCC=C(C)C)c(O)c1C(=O)/C=C/c1ccc(O)cc1`: the Activity in experiment [2] is 3.4. In the experiment on HeLa, this molecule showed a 50% inhibitory concentration (IC50) of 8.2 µM.

`O=C(O)/C=C/c1ccc(O)c(O)c1`: the Activity in experiment [3] is 6.6.

For the molecule `COc1cc(O)c(CCC(C)(C)O)c(O)c1C(=O)/C=C/c1ccc(O)cc1` [XANTHOHUMOL H], the Activity in experiment [2] is 4.8. Moreover, in the experiment with HeLa, 9.2 µM corresponded to half-maximal inhibition (IC50).

As for `COc1cc(/C=C/C(=O)O)ccc1O`, the Activity in experiment [4] was found to be 4.4.

Regarding `COc1cc(OC)c(C(=O)/C=C/c2ccc(O)cc2)c(O)c1C`, the Activity in experiment [2] is 2.1. In addition, in the experiment with HeLa, 12.2 µM corresponded to half-maximal inhibition (IC50).
